Experimental data taken from ChEMBL document CHEMBL1138087, “Synthesis and evaluation of N-aryl pyrrolidinones as novel anti-HIV-1 agents. Part 1” (Bioorg Med Chem Lett, 2006).

Experiments:
[1] = test system: Human immunodeficiency virus 1; experiment: Antiviral activity against wild type HIV1 virus; assay type: functional, organism-based
Summary of the method: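 HEK 293T cells grown in DMEM with 10% FBS and Pen/Strep/Glutamine. Seeded at 700 cells/well, cultured 24 h at 37 °C under 5% CO₂. Serially diluted compound in DMSO added, then 1 h at 37 °C. HIV reporter virus added at MOI about 1.0, cells cultured a further 48 h at 37 °C. Luciferase read-out with Bright-Glo reagent.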

[2] = test system: HEK293; experiment: Cytotoxicity against HEK293T cells; assay type: functional; settings: Homo sapiens
Summary of the method: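 293T cells seeded at 700 cells/well and cultured 24 h at 37 °C under 5% CO₂. Serially diluted compound in DMSO added to uninfected cells, then a further 48 h at 37 °C. Viability read by fluorescence after Alamar Blue (diluted 1:1 in DMEM) and 4 h at room temperature.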

[3] = test system: Human immunodeficiency virus 1; experiment: Selectivity for wild type HIV1 virus over HIV1 K103N mutant; assay type: functional
[4] = test system: Human immunodeficiency virus 1; experiment: Selectivity for wild type HIV1 virus over HIV1 Y181C mutant; assay type: functional
[5] = test system: Human immunodeficiency virus 1; experiment: Selectivity for wild type HIV1 virus over HIV1 L100I mutant; assay type: functional
[6] = test system: Human immunodeficiency virus 1; experiment: Selectivity for wild type HIV1 virus over HIV1 K103N/L100I mutant; assay type: functional
[7] = test system: Human immunodeficiency virus 1; experiment: Antiviral activity against HIV1 K103N mutant; assay type: functional, organism-based
Summary of the method: (§1)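 HEK 293T cells grown in DMEM with 10% FBS and Pen/Strep/Glutamine. Cells seeded at 700 cells/well and cultured 24 h at 37 °C under 5% CO₂. Compounds serially diluted in DMSO were added and incubated 1 h at 37 °C. Cells were then infected with HIV reporter virus at MOI ~1.0 and cultured a further 48 h at 37 °C. Read-out was luciferase activity (Bright-Glo).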

[8] = test system: Human immunodeficiency virus 1; experiment: Antiviral activity against HIV1 Y181C mutant; assay type: functional, organism-based; summary of the method: as §1
[9] = test system: Human immunodeficiency virus 1; experiment: Antiviral activity against HIV1 L100I mutant; assay type: functional, organism-based; summary of the method: as §1
[10] = test system: Human immunodeficiency virus 1; experiment: Antiviral activity against HIV1 K103N/L100I mutant; assay type: functional, organism-based; summary of the method: as §1

Row | EC50 [1] | SMILES | CC50 [2] | also measured
1 | 520 nM | COc1ccc([C@H]2CC(=O)N(c3cccc(C#N)c3)C2)cc1OC1CCCC1 | > 10000 nM | 
2 | 5790 nM | COc1ccc([C@H]2CC(=O)N(c3cccc(NC(=O)C(C)=O)c3)C2)cc1OC1CCCC1 | > 10000 nM | 
3 | 256 nM | COc1ccc(S(=O)(=O)Nc2cccc(N3C[C@@H](c4ccc(OC)c(OC5CCCC5)c4)CC3=O)c2)cc1 | > 10000 nM | 
4 | 1960 nM | COc1ccc([C@H]2CC(=O)N(c3cccc(NCc4ccoc4)c3)C2)cc1OC1CCCC1 | > 10000 nM | 
5 | > 10000 nM | COc1ccc([C@H]2CC(=O)N(c3cccc([S+](C)[O-])c3)C2)cc1OC1CCCC1 (stereo partly specified) | > 10000 nM | 
6 | 2280 nM | COc1ccc([C@H]2CC(=O)N(c3ccccc3)C2)cc1OC1CCCC1 | > 10000 nM | 
7 | 6960 nM | CCCCNc1cccc(N2C[C@@H](c3ccc(OC)c(OC4CCCC4)c3)CC2=O)c1 | > 10000 nM | 
8 | 419 nM | COc1ccc([C@H]2CC(=O)N(c3cccc(C)c3)C2)cc1OC1CCCC1 | > 10000 nM | 
9 | 1780 nM | COc1ccc([C@H]2CC(=O)N(c3cccc(O)c3)C2)cc1OC1CCCC1 | > 10000 nM | 
10 | 4710 nM | COc1ccc([C@H]2CC(=O)N(c3cccc(N(C)C)c3)C2)cc1OC1CCCC1 | > 10000 nM | 
11 | > 10000 nM | COc1ccc([C@H]2CC(=O)N(c3cccc(S(C)(=O)=O)c3)C2)cc1OC1CCCC1 | > 10000 nM | 
12 | 102 nM | COc1ccc([C@H]2CC(=O)N(c3cccc(NS(=O)(=O)c4ccc(F)cc4)c3)C2)cc1OC1CCCC1 | > 10000 nM | 
13 | 2950 nM | COc1ccc([C@H]2CC(=O)N(c3cccc(C(F)(F)F)c3)C2)cc1OC1CCCC1 | > 10000 nM | 
14 | 800 nM | COc1ccc([C@H]2CC(=O)N(c3cccc(NS(=O)(=O)c4cccc(OC(F)(F)F)c4)c3)C2)cc1OC1CCCC1 | > 10000 nM | 
15 | 502 nM | COc1cccc(C(=O)C(=O)Nc2cccc(N3C[C@@H](c4ccc(OC)c(OC5CCCC5)c4)CC3=O)c2)c1 | > 10000 nM | 
16 | 502 nM | COc1ccc([C@H]2CC(=O)N(c3cccc(NC(=O)C(=O)c4cccs4)c3)C2)cc1OC1CCCC1 | > 10000 nM | 
17 | 7900 nM | COc1ccc([C@H]2CC(=O)N(c3cccc(NCCCc4ccccc4)c3)C2)cc1OC1CCCC1 | > 10000 nM | 
18 | 124 nM | COc1ccc([C@H]2CC(=O)N(c3cccc(NC(=O)C(=O)c4cccc(N(C)C)c4)c3)C2)cc1OC1CCCC1 | > 10000 nM | 
19 | 196 nM | COc1ccc([C@H]2CC(=O)N(c3ccc(C)c(N)c3)C2)cc1OC1CCCC1 | > 10000 nM | 
20 | 104 nM | COc1ccc(OC)c(S(=O)(=O)Nc2cccc(N3C[C@@H](c4ccc(OC)c(OC5CCCC5)c4)CC3=O)c2)c1 | 7590 nM | 
21 | 1020 nM | COc1ccc([C@H]2CC(=O)N(c3cccc(NCC4CCOC4)c3)C2)cc1OC1CCCC1 (stereo partly specified) | > 10000 nM | 

The remaining lines, values behind:

Row | SMILES | EC50 [1] | CC50 [2] | also measured
22 | COc1ccc([C@H]2CC(=O)N(c3cccc(NS(=O)(=O)c4ccccc4F)c3)C2)cc1OC1CCCC1 | 64 nM | > 10000 nM | Selectivity ratio [3]: 4.2; Selectivity ratio [4]: 21; Selectivity ratio [5]: 0.53; Selectivity ratio [6]: 0.64; EC50 [7]: 269 nM; EC50 [8]: 1500 nM; EC50 [9]: 34 nM; EC50 [10]: 41 nM
23 | COc1ccc([C@H]2CC(=O)N(C(=O)c3ccccc3)C2)cc1OC1CCCC1 | > 10000 nM | > 10000 nM | 
24 | COc1ccc([C@H]2CC(=O)N(c3cccc(NS(=O)(=O)c4cccc(C)c4)c3)C2)cc1OC1CCCC1 | 46 nM | > 10000 nM | Selectivity ratio [3]: 3.4; Selectivity ratio [4]: 6.2; Selectivity ratio [5]: 0.3; Selectivity ratio [6]: 0.41; EC50 [7]: 158 nM; EC50 [8]: 284 nM; EC50 [9]: 14 nM; EC50 [10]: 19 nM
25 | COc1ccc([C@H]2CC(=O)N(c3cc(N)cc(N)c3)C2)cc1OC1CCCC1 | > 10000 nM | > 10000 nM | 
26 | COc1ccc([C@H]2CC(=O)N(c3ccc(S(C)(=O)=O)cc3)C2)cc1OC1CCCC1 | 180 nM | > 10000 nM | 
27 | COc1ccc([C@H]2CC(=O)N(c3cccc(NS(=O)(=O)c4cccc(Br)c4)c3)C2)cc1OC1CCCC1 | 71 nM | > 10000 nM | Selectivity ratio [3]: 13; Selectivity ratio [4]: 32; Selectivity ratio [5]: 0.74; Selectivity ratio [6]: 1.1; EC50 [7]: 923 nM; EC50 [8]: 2260 nM; EC50 [9]: 53 nM; EC50 [10]: 83 nM
28 | COc1ccc([C@H]2CC(=O)N(Cc3cccc([N+](=O)[O-])c3)C2)cc1OC1CCCC1 | > 10000 nM | > 10000 nM | 
29 | Cc1ccnc2c1NC(=O)c1cccnc1N2C1CC1 [NEVIRAPINE] | 50 nM | > 10000 nM | Selectivity ratio [3]: 101; Selectivity ratio [4]: > 200; Selectivity ratio [5]: 3.2; Selectivity ratio [6]: 88; EC50 [7]: 5050 nM; EC50 [8]: > 10000 nM; EC50 [9]: 164 nM; EC50 [10]: 4390 nM
30 | COc1ccc([C@H]2CC(=O)N(c3cccnc3)C2)cc1OC1CCCC1 | 2370 nM | > 10000 nM | 
31 | COc1ccc([C@H]2CC(=O)N(c3ccc(C(F)(F)F)cc3)C2)cc1OC1CCCC1 | 3620 nM | > 10000 nM | 
32 | COc1ccc([C@H]2CC(=O)N(c3cc(N)cc(F)c3)C2)cc1OC1CCCC1 | 80 nM | > 10000 nM | 
33 | COc1ccc([C@H]2CC(=O)N(c3cccc(NS(=O)(=O)c4ccccc4Cl)c3)C2)cc1OC1CCCC1 | 42 nM | > 10000 nM | Selectivity ratio [3]: 4; Selectivity ratio [4]: 13; Selectivity ratio [5]: 0.45; Selectivity ratio [6]: 0.67; EC50 [7]: 170 nM; EC50 [8]: 557 nM; EC50 [9]: 19 nM; EC50 [10]: 28 nM
34 | COc1ccc([C@H]2CC(=O)N(c3ccccc3C)C2)cc1OC1CCCC1 | > 10000 nM | > 10000 nM | 
35 | COc1ccc([C@H]2CC(=O)N(C(C)=O)C2)cc1OC1CCCC1 | > 10000 nM | > 10000 nM | 
36 | COc1ccc([C@H]2CC(=O)N(c3cccc(NS(=O)(=O)c4cccc(F)c4)c3)C2)cc1OC1CCCC1 | 43 nM | > 10000 nM | Selectivity ratio [3]: 6; Selectivity ratio [4]: 16; Selectivity ratio [5]: 0.46; Selectivity ratio [6]: 0.6; EC50 [7]: 261 nM; EC50 [8]: 684 nM; EC50 [9]: 20 nM; EC50 [10]: 26 nM
37 | COc1ccc([C@H]2CC(=O)N(c3ccccc3C(F)(F)F)C2)cc1OC1CCCC1 | > 10000 nM | > 10000 nM | 

Row | SMILES | EC50 [1] | CC50 [2] | also measured
38 | COc1ccc([C@H]2CC(=O)N(c3cccc(NS(=O)(=O)c4cc(C)ccc4OC)c3)C2)cc1OC1CCCC1 | 33 nM | > 10000 nM | Selectivity ratio [3]: 5.2; Selectivity ratio [4]: 15; Selectivity ratio [5]: 0.7; Selectivity ratio [6]: 1; EC50 [7]: 172 nM; EC50 [8]: 507 nM; EC50 [9]: 23 nM
39 | COc1cccc(S(=O)(=O)Nc2cccc(N3C[C@@H](c4ccc(OC)c(OC5CCCC5)c4)CC3=O)c2)c1 | 25 nM | > 10000 nM | Selectivity ratio [3]: 26; Selectivity ratio [4]: 40; Selectivity ratio [5]: 1.3; Selectivity ratio [6]: 3; EC50 [7]: 656 nM; EC50 [8]: 990 nM; EC50 [9]: 33 nM; EC50 [10]: 76 nM
40 | O=C1Nc2ccc(Cl)cc2[C@@](C#CC2CC2)(C(F)(F)F)O1 [EFAVIRENZ] |  |  | EC50 [7]: 32 nM; EC50 [8]: 1 nM; EC50 [9]: 10 nM; EC50 [10]: 2530 nM
41 | COc1ccc([C@H]2CC(=O)N(c3cccc(NS(=O)(=O)c4c(Br)nn(C)c4Cl)c3)C2)cc1OC1CCCC1 | 53 nM | > 10000 nM | 
42 | COc1ccc([C@H]2CC(=O)N(c3ccc([S+](C)[O-])cc3)C2)cc1OC1CCCC1 (stereo partly specified) | 40 nM | 7510 nM | 
43 | COc1ccc([C@H]2CC(=O)N(c3ccc(C)cc3)C2)cc1OC1CCCC1 | 3260 nM | > 10000 nM | 
44 | COc1ccc([C@H]2CC(=O)N(c3ccc(C#N)cc3)C2)cc1OC1CCCC1 | 660 nM | > 10000 nM | 
45 | COc1ccc([C@H]2CC(=O)N(Cc3cccc(N)c3)C2)cc1OC1CCCC1 | > 10000 nM | > 10000 nM | 
46 | COc1ccc([C@H]2CC(=O)N(c3ccccc3C#N)C2)cc1OC1CCCC1 | > 10000 nM | > 10000 nM | 
47 | COc1ccc([C@H]2CC(=O)N(c3cccc(N)c3C)C2)cc1OC1CCCC1 | > 10000 nM | > 10000 nM | 
48 | COc1ccc([C@H]2CC(=O)N(c3ccccn3)C2)cc1OC1CCCC1 | 2630 nM | > 10000 nM | 
49 | COc1ccc([C@H]2CC(=O)N(c3ccncc3)C2)cc1OC1CCCC1 | 110 nM | > 10000 nM | 
50 | COc1ccc([C@H]2CC(=O)N(c3ccccc3N)C2)cc1OC1CCCC1 | > 10000 nM | > 10000 nM | 
51 | COc1ccc([C@H]2CC(=O)N(Cc3cccc(C#N)c3)C2)cc1OC1CCCC1 | > 10000 nM | > 10000 nM | 
52 | COc1ccc([C@H]2CC(=O)N(c3ccc(N)cc3)C2)cc1OC1CCCC1 | 1860 nM | > 10000 nM | 
53 | COc1ccc([C@@H]2CNC(=O)C2)cc1OC1CCCC1 [(-)-ROLIPRAM] | > 10000 nM | > 10000 nM | 
